Results taken from ChEMBL document CHEMBL1125116 (J Med Chem, 1990).

Assays:
Rattus norvegicus [1] = assay: Biodistribution of [125I]IBF in lung was determined in rats 120 minutes after intraveneous injection; type: ADME, organism-based; conditions: in vivo, iv, 2 h
Procedure, shortened: (§1)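 Male Sprague–Dawley rats (225–300 g) with free access to food and water. Under halothane anesthesia they received [125I]IBF (8–10 μCi in 0.2 mL saline) into the femoral vein. Rats were killed by cardiac excision under halothane at the stated time. Organs were weighed and gamma-counted, and % dose/organ was taken against diluted aliquots of the injectate. Blood was assumed to be 7% of body weight and muscle 40%.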

Rattus norvegicus [2] = assay: Biodistribution of [125I]IBF in skin was determined in rats 30 minutes after intraveneous injection; type: ADME, organism-based, Zone of skin; conditions: in vivo, iv, 0.5 h; procedure, shortened: as §1
Rattus norvegicus [3] = assay: Biodistribution of [125I]IBF in thyroid was determined in rats 2 minutes after intraveneous injection; type: ADME, organism-based, Thyroid gland; conditions: in vivo, iv
Procedure, shortened: (§2)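 Male Sprague–Dawley rats (225–300 g) with free access to food and water were anesthetized with halothane. Each received 0.2 mL saline containing 8–10 μCi [125I]IBF into the femoral vein and was killed by cardiac excision under halothane at set times. Organs were weighed and gamma-counted, and uptake was calculated against diluted aliquots of the injected dose.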

Rattus norvegicus [4] = assay: Biodistribution of [125I]-IBF in blood was determined in rats 60 minutes after intraveneous injection; type: ADME, organism-based; conditions: in vivo, iv, 1 h; procedure, shortened: as §1
Rattus norvegicus [5] = assay: Biodistribution of [125I]IBF in striatum was determined in rats 2 minutes after intraveneous injection; type: ADME, organism-based; conditions: in vivo, iv; procedure, shortened: as §2
Rattus norvegicus [6] = assay: Biodistribution of [125I]IBF in lung was determined in rats 15 minutes after intraveneous injection; type: ADME, organism-based; conditions: in vivo, iv, 0.25 h; procedure, shortened: as §1
Rattus norvegicus [7] = assay: Biodistribution of [125I]-IBF in blood was determined in rats 2 minutes after intraveneous injection; type: ADME, organism-based; conditions: in vivo, iv; procedure, shortened: as §1
Rattus norvegicus [8] = assay: Biodistribution of [125I]IBF in liver was determined in rats 2 minutes after intraveneous injection; type: ADME, organism-based; conditions: in vivo, iv; procedure, shortened: as §1
Rattus norvegicus [9] = assay: Biodistribution of [125I]IBF in brain was determined in rats 15 minutes after intraveneous injection; type: ADME, organism-based; conditions: in vivo, iv, 0.25 h; procedure, shortened: as §1
Rattus norvegicus [10] = assay: Biodistribution of [125I]IBF in lung was determined in rats 2 minutes after intraveneous injection; type: ADME, organism-based; conditions: in vivo, iv; procedure, shortened: as §1
Rattus norvegicus [11] = assay: Biodistribution of [125I]IBF in brain/blood was determined in rats 60 minutes after intraveneous injection; type: ADME, organism-based; conditions: in vivo, iv, 1 h
Rattus norvegicus [12] = assay: Biodistribution of [125I]IBF in brain/blood was determined in rats 2 minutes after intraveneous injection; type: ADME, organism-based; conditions: in vivo, iv
Rattus norvegicus [13] = assay: Biodistribution of [125I]IBF in skin was determined in rats 15 minutes after intraveneous injection; type: ADME, organism-based, Zone of skin; conditions: in vivo, iv, 0.25 h; procedure, shortened: as §1
Rattus norvegicus [14] = assay: Biodistribution of [125I]IBF in striatum was determined in rats 120 minutes after intraveneous injection; type: ADME, organism-based; conditions: in vivo, iv, 2 h
Rattus norvegicus [15] = assay: Biodistribution of [125I]IBF in kidney was determined in rats 2 minutes after intraveneous injection; type: ADME, organism-based; conditions: in vivo, iv; procedure, shortened: as §1
Rattus norvegicus [16] = assay: Biodistribution of [125I]IBF in blood was determined in rats 15 minutes after intraveneous injection; type: ADME, organism-based; conditions: in vivo, iv, 0.25 h; procedure, shortened: as §1
Rattus norvegicus [17] = assay: Biodistribution of [125I]-IBF in muscle was determined in rats 120 minutes after intraveneous injection; type: ADME, organism-based, Muscle tissue; conditions: in vivo, iv, 2 h; procedure, shortened: as §1
Rattus norvegicus [18] = assay: Biodistribution of [125I]IBF in kidney was determined in rats 120 minutes after intraveneous injection; type: ADME, organism-based; conditions: in vivo, iv, 2 h; procedure, shortened: as §1
Rattus norvegicus [19] = assay: Biodistribution of [125I]IBF in kidney was determined in rats 30 minutes after intraveneous injection; type: ADME, organism-based; conditions: in vivo, iv, 0.5 h; procedure, shortened: as §1
Rattus norvegicus [20] = assay: Biodistribution of [125I]IBF in blood was determined in rats 30 minutes after intraveneous injection; type: ADME, organism-based; conditions: in vivo, iv, 0.5 h; procedure, shortened: as §1
Rattus norvegicus [21] = assay: Biodistribution of [125I]IBF in muscle was determined in rats 60 minutes after intraveneous injection; type: ADME, organism-based, Muscle tissue; conditions: in vivo, iv, 1 h; procedure, shortened: as §1
Rattus norvegicus [22] = assay: Biodistribution of [125I]IBF in heart was determined in rats 2 minutes after intraveneous injection; type: ADME, organism-based; conditions: in vivo, iv; procedure, shortened: as §1
Rattus norvegicus [23] = assay: Biodistribution of [125I]IBF in spleen was determined in rats 2 minutes after intraveneous injection; type: ADME, organism-based; conditions: in vivo, iv; procedure, shortened: as §1
Rattus norvegicus [24] = assay: Biodistribution of [125I]-IBF in heart was determined in rats 120 minutes after intraveneous injection; type: ADME, organism-based; conditions: in vivo, iv, 2 h; procedure, shortened: as §1
[25] = Biodistribution of [125I]IBF in blood was determined in rats 30 minutes after intraveneous injection; conditions: rat, in vivo, iv, 0.5 h
Rattus norvegicus [26] = assay: Biodistribution of [125I]IBF in brain was determined in rats 2 minutes after intraveneous injection; type: ADME, organism-based; conditions: in vivo, iv; procedure, shortened: as §1
Rattus norvegicus [27] = assay: Biodistribution of [125I]IBF in kidney was determined in rats 15 minutes after intraveneous injection; type: ADME, organism-based; conditions: in vivo, iv, 0.25 h; procedure, shortened: as §1
Rattus norvegicus [28] = assay: Biodistribution of [125I]IBF in liver was determined in rats 30 minutes after intraveneous injection; type: ADME, organism-based; conditions: in vivo, iv, 0.5 h; procedure, shortened: as §1
Rattus norvegicus [29] = assay: Biodistribution of [125I]IBF in liver was determined in rats 15 minutes after intraveneous injection; type: ADME, organism-based; conditions: in vivo, iv, 0.25 h; procedure, shortened: as §1
Rattus norvegicus [30] = assay: Biodistribution of [125I]IBF in brain/blood was determined in rats 15 minutes after intraveneous injection; type: ADME, organism-based; conditions: in vivo, iv, 0.25 h

Dose/organ (Rattus norvegicus [1]): 0.12%
Dose/organ (Rattus norvegicus [2]): 5.34%
Dose/organ (Rattus norvegicus [3]): 0.06%
Dose/organ (Rattus norvegicus [4]): 0.98%
Dose/organ (Rattus norvegicus [5]): 0.743%
Dose/organ (Rattus norvegicus [6]): 1.85%
Dose/organ (Rattus norvegicus [7]): 3.5%
Dose/organ (Rattus norvegicus [8]): 16.32%
Dose/organ (Rattus norvegicus [9]): 0.54%
Dose/organ (Rattus norvegicus [10]): 6.14%
Dose/organ (Rattus norvegicus [11]): 1.9
Dose/organ (Rattus norvegicus [12]): 2.64
Dose/organ (Rattus norvegicus [13]): 8.46%
Dose/gram (Rattus norvegicus [14]): 0.444 % dose/g
Dose/organ (Rattus norvegicus [15]): 7.58%
Dose/organ (Rattus norvegicus [16]): 1.8%
Dose/organ (Rattus norvegicus [17]): 2.3%
Dose/organ (Rattus norvegicus [18]): 0.68%
Dose/organ (Rattus norvegicus [19]): 1.58%
Dose/organ (Rattus norvegicus [20]): 1.26%
Dose/organ (Rattus norvegicus [21]): 4.97%
Dose/organ (Rattus norvegicus [22]): 0.81%
Dose/organ (Rattus norvegicus [23]): 0.96%
Dose/organ (Rattus norvegicus [24]): 0.02%
Dose/organ [25]: 1.26%
Dose/organ (Rattus norvegicus [26]): 0.98%
Dose/organ (Rattus norvegicus [27]): 2.92%
Dose/organ (Rattus norvegicus [28]): 11.59%
Dose/organ (Rattus norvegicus [29]): 16.16%
Dose/organ (Rattus norvegicus [30]): 3.01
Compound: CCN1CCC[C@H]1CNC(=O)c1cc(I)cc2c1OCC2
